Experimental data as given in paper PMC7826402 (Proceedings of the National Academy of Sciences of the …, 2021).

Columns and labels:
CXCR4 [1] = details: cited from earlier work
[2] = test system: CXCR4-mediated HIV-1 infection; assay: CXCR4-tropic HIV-1 NL4-3 infection of GHOST-CXCR4 cells; format: cell-based, HIV-1 in human osteosarcoma (GHOST) cells; details: GHOST-CXCR4, HIV-1 NL4-3; three experiments
CXCR4 [3] = assay: CXCR4 surface expression on PBMCs; format: cell-based, human; details: 10 µM, 1 h at 37°C; FACS; n = 3 donors
GPR15 [4] = assay: GPR15 surface expression on PBMCs; format: cell-based, human; details: 10 µM, 1 h at 37°C; FACS; n = 3 donors
GPR15 [5] = assay: Calcium release in GPR15-expressing CHO cells; format: cell-based; details: CHO cells with human GPR15 and Gα16; aequorin; quadruplicate
[6] = test system: GPR15-mediated SIVmac239 infection; assay: Inhibition of GPR15-mediated SIVmac239 infection of GHOST-GPR15 cells; format: cell-based, SIVmac239 in human osteosarcoma (GHOST) cells
Procedure, shortened: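 GHOST-GPR15 cells were seeded, cultured overnight and treated with test peptide for 2 h at 37 °C. They were then infected with SIVmac239 carrying Firefly luciferase in place of nef. Three days post-infection, cells were lysed and luciferase activity (RLU) was measured. Runs were at least in triplicate (mean ± SEM), and IC₅₀ was derived from increasing peptide concentrations.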

GPR15 [7] = assay: GPR15 cell surface down-modulation in GHOST-GPR15 and CEM-M7 cells; format: cell-based, human
CCR5 = details: cited from earlier work

Molecule: c1cc(CN2CCCNCCNCCCNCC2)ccc1CN1CCCNCCNCCCNCC1 [AMD3100, reference compound]
- antagonism of chemokine signaling via CXCR4 (CXCR4 [1]): antagonize chemokine signaling via these GPCRs
- inhibition of CXCR4-mediated HIV-1 infection [2]: in contrast to the small molecule inhibitor AMD3100, neither CysC95-146 nor GPR15L inhibited

Molecule: GPR15L: agonistic chemokine ligand of GPR15 (KRRPAKAWSGRRTRLCCHRVPSPNSTNLKGHHVRLCKPCKLEPEPRLWVVPGALPQV; UniProt Q6UWK7 25-81, looked up)
- CXCR4 surface expression on PBMCs (CXCR4 [3]): induced significant down-modulation of CXCR4
- reduction of GPR15 cell surface expression on PBMCs (GPR15 [4]): ~40%
- inhibition of CXCR4-mediated HIV-1 infection [2]: neither CysC95-146 nor GPR15L inhibited CXCR4-mediated HIV-1 infection
- calcium release (GPR15 signaling) (GPR15 [5]): GPR15 signaling was confirmed
- effect of GPR15L on antiviral activity of CysC95-146 ([6]; GHOST-GPR15 treated with CysC95-146 in presence or absence of GPR15L, SIVmac239 luciferase reporter): did not enhance the antiviral activity of CysC95-146
- inhibitory effect on HIV and SIV entry ([6]; overall statement (Discussion)): little if any inhibitory effect on HIV and SIV entry
- GPR15 cell surface expression (GPR15 [7]; GHOST-GPR15 and CEM-M7 cells, 30 min at 37°C or 4°C, flow cytometry): induced down-regulation of GPR15 from the surface of GHOST-GPR15 and CEM-M7 cells
- GPR15 receptor internalization on ice (GPR15 [7]; cells kept on ice (4°C)): strongly reduced

Molecule: Maraviroc [reference compound]
- antagonism of chemokine signaling via CCR5 (CCR5): antagonize chemokine signaling via these GPCRs

Molecule: CXCL-12/SDF-1: chemokine ligand of CXCR4
- inhibition of CXCR4-mediated HIV-1 infection by chemokine ligand (CXCR4 [1]): inhibit CCR5- or CXCR4-mediated HIV-1 infection, respectively

B1: CCL5/RANTES: chemokine ligand of CCR5 (protein, UniProt P13501 24-91, looked up)
C-C motif chemokine 5: SPYSSDTTPCCFAYIARPLPRAHIKEYFYTSGKCSNPAVVFVTRKNRQVCANPEKKWVREYINSLEMS
- inhibition of CCR5-mediated HIV-1 infection by chemokine ligand (CCR5): inhibit CCR5- or CXCR4-mediated HIV-1 infection, respectively

B2: cystatin C: small (13 kDa) basic protein; human Cystatin C protein (purified, from human urine) (protein, UniProt P01034 27-146, looked up)
Cystatin-C: SSPGKPPRLVGGPMDASVEEEGVRRALDFAVGEYNKASNDMYHSRALQVVRARKQIVAGVNYFLDVELGRTTCTKTQPNLDNCPFHDQPHLKRKAFCSFQIYAVPWQGTMTLSKSTCQDA
- inhibition of GPR15-mediated SIVmac239 infection (in words) ([6]; GHOST-GPR15 cells, SIVmac239 F-Luc, peptide preincubation 1 – 2 h 37 °C, 3 dpi): little inhibitory effect
